This is a sample that favours compounds with a hit; in the whole collection about 4.7% have one here.
Mdm2 MdmX PPI: inhibitors of human Mdm2-MdmX association, primary screen, cell-based, luminescence, split luciferase, SaOS-2, uHTS. SaOS-2 split-luciferase Mdm2/MdmX complementation. inhibition, % at 8 µM. actives 3% (n = 330,000). AID 485346, 2010;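 active = inhibition of at least 50% at 8 µM in the primary screen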
VIM-2 inh: VIM-2 metallo-beta-lactamase inhibitors, primary screen, biochemical, epi-absorbance readout, Pseudomonas aeruginosa enzyme; purified VIM-2, nitrocefin hydrolysis, epi-absorbance fluorescence; inhibition, % at 5.6 µM; actives 0.89% (n = 290,000); AID 1527, 2009;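 active = inhibition above the mean of all tested compounds plus 3 SD, cutoff set per screening run, cut at about 7.5% in these data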;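 also: red hydrolysis product quenches plate fluorescence so inhibitors raise well fluorescence; 0% = enzyme with DMSO and 100% = DMSO without enzyme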
Jurkat NFkB inh: inhibitors of induced NF-kB luciferase reporter, primary screen, TCR NF-kB activation inhibitor project, cell-based, luminescence, uHTS; Jurkat, PMA/ionomycin-induced NF-kB luciferase reporter; actives 0.53% (n = 330,000); inhibition, % at 4 µM; in the data active = inhibition above about 50%
697 NFkB inh: inhibitors of PMA/ionomycin-induced NF-kB reporter, 697 cells, primary screen, B-cell NF-kB inhibitor project, cell-based, luminescence, uHTS | actives 0.33% (n = 330,000) | 697 B-cell NF-kB luciferase reporter, 16 h | inhibition, % at 4 µM; in the data active = inhibition above about 35%
aSyn UTR inh: MLPCN primary screen, SNCA 5' untranslated region. alpha-synuclein 5'UTR reporter, inhibitor activity. inhibition, % (tested at 7.5 µM). actives 0.82% (n = 300,000); in the data active = inhibition above about 60%; inconclusive = no clear call, values can overlap the other calls;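 also: H4 neuroglioblastoma cells stably carrying SNCA 5'UTR luciferase fusion; 0% = DMSO wells and 100% = positive control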
IMP-1 inhibitor: IMP-1 metallo-beta-lactamase inhibitors, primary screen, biochemical, epi-absorbance readout, Pseudomonas aeruginosa enzyme. metallo-beta-lactamase IMP-1 (Pseudomonas aeruginosa). purified IMP-1, nitrocefin hydrolysis, epi-absorbance fluorescence. inhibition, % at 5.6 µM. actives 0.45% (n = 290,000). AID 1556, 2009;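 active = inhibition above the mean plus 3 SD of all compounds in the same screening run, cut at about 4.5% in these data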;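 also: 0% = IMP-1 with DMSO and 100% = DMSO wells lacking enzyme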
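Assay system: purified recombinant IMP-1 beta-lactamase. Input: IMP-1 0.2 nM before substrate addition. Buffer or medium: Zinc- and detergent-supplemented HEPES buffer, pH 7.1. Schedule: 25 °C, 15 min preincubation, 25 min reaction. Signal: Epi-absorbance fluorescence, 480 nm excitation, 530 nm emission. Evaluation: percent inhibition from optical density relative to buffer-blank wells.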
Jurkat NFkB conf: PMA/ionomycin-induced NF-kB reporter inhibitors, Jurkat retest, confirmation, T-cell NF-kB inhibitor project, cell-based, luminescence, single concentration; inhibition, % at 4 µM; shares compounds with Jurkat NFkB inh; Jurkat NF-kB luciferase, 16 h; actives 27% (n = 2,700); AID 435020, 2010;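 active = inhibition reaching about 45% at 4 µM in either replicate, limit read from the data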;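 also: plate controls were PMA/ionomycin stimulated DMSO wells for no effect and unstimulated DMSO wells for full effect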
697 NFkB conf: PMA/ionomycin-induced NF-kB reporter inhibitors, 697 retest, confirmation, B-cell NF-kB inhibitor project, cell-based, luminescence, single concentration; shares compounds with 697 NFkB inh; 697 B-cell NF-kB luciferase, 16 h; inhibition, % at 4 µM; actives 35% (n = 2,000); in the data active = inhibition mostly above about 28%, no sharp cut-off; inactive = mostly below about 22%
The depositor's hits bear a star; i = inactive; ? = inconclusive; . = not tested or not shown.

SMILES	Mdm2 MdmX PPI	VIM-2 inh	Jurkat NFkB inh	697 NFkB inh	aSyn UTR inh	IMP-1 inhibitor	Jurkat NFkB conf	697 NFkB conf
CCOC(=O)c1c(N)sc(C(N)=O)c1C	18.0	-0.2	8.0	17.7	2.6	-2.8	.	.
COc1ccc2nc(NC(=O)c3cccs3)sc2c1	-92.5	-1.2	-124.3	-352.1	-78.3	-0.5	.	-341.5
COc1ccc2nc(NC(=O)c3ccccc3[N+](=O)[O-])sc2c1	-22.0	-2.2	-19.6	-51.7	-56.8	-3.8	.	.
CCN(CC)c1ccc(/C=C(\C#N)c2ccccn2)cc1	-51.0	-2.2	-11.6	-290.5	36.1	-2.8	.	-428.2
O=C(O)c1cccc(Nc2nc(-c3cccnc3)nc3ccccc23)c1	-5.7	0.5	12.9	-64.7	-17.4	-2.4	.	.
Cc1ccc(-c2nc(-c3ccccc3)no2)cc1	-293.7	0.2	-177.2	-294.7	?	-1.9	-123.0	-283.1
CCOc1cccc2cc(-c3csc(NC(=O)CCC(=O)N4CCC(C)CC4)n3)c(=O)oc12	31.9	-2.5	-7.6	5.2	-9.9	-5.3	.	.
O=C(Nc1ccc(Cl)cc1)Nc1cccc(C(=O)O)c1	-1.3	-4.0	75.8*	52.5*	42.4	-3.2	43.5	31.9*
Nc1c(-c2ccccc2)cnc2c(-c3ccccc3)cnn12	-161.1	-1.4	-231.4	i	-23.0	-5.0	-190.3	i
CCc1nnc(NC(=O)c2ccncc2)s1	-5.6	-3.2	3.8	-2.6	-5.8	-3.7	.	.
COc1ccc(C(C)(C)C)cc1NC(=O)COC(=O)C1=NNC(=O)CC1	-19.6	.	-1.7	-15.2	.	.	.	.
COc1ccc(C(=O)Nc2ccccc2C(=O)Nc2ccccc2C(=O)O)cc1	9.9	-1.1	-11.5	-81.3	-98.2	-6.0	.	.
O=C(COc1cc2oc(=O)cc(-c3ccccc3)c2cc1Cl)NC(Cc1c[nH]c2ccc(O)cc12)C(=O)O (configuration not stated)	12.8	-3.5	6.0	-2.4	14.9	-2.6	.	.
O=C1c2ccccc2C(=O)N1c1cccnc1	12.7	-2.5	53.0*	45.4*	-29.7	-1.8	12.4	-19.2
C(=N\Nc1nc2ccccc2s1)/c1ccco1	-174.2	-3.1	-159.7	-296.9	-80.1	-4.2	-99.6	-245.4
COc1ccc2[nH]c3c(c2c1)CCN1C(=O)C(CC(=O)NCc2ccc(OC)c(OC)c2)C[C@H](C(=O)N2CCCCC2)[C@@]31CCc1ccccc1 (some centres not stated)	42.6	.	.	-19.9	.	.	.	.
COC(=O)C1CCN(C(=O)c2ccc(Cl)c(S(=O)(=O)NCc3cccnc3)c2)CC1	13.8	-1.6	2.1	-15.3	-18.2	-3.5	.	.
COc1ccc(N=Cc2c(O)[nH]c3ccccc23)cc1	-242.5	-1.3	-186.2	-297.3	-144.1	-3.2	-32.0	-108.7
O=c1c2ccccc2oc2cc(-c3ccc(CN4CCOCC4)cc3)ccc12	-92.2	.	-151.3	-223.4	.	.	-67.0	.
CCOC(=O)c1c(C)nsc1NC(=O)C1CCCCC1	23.6	-1.2	1.1	1.1	21.5	-1.4	.	.
Cc1ccc(-c2n[nH]c(=O)c3ccccc23)cc1S(=O)(=O)NCC1CCCO1 (configuration not stated)	16.9	1.3	10.1	15.5	-2.4	-1.4	.	.
O=C(OCC(=O)N1CCC(c2ccccc2)=N1)c1ccc(Cl)s1	-10.4	.	-172.5	6.0	.	.	7.0	.
COc1cc(Cl)c(C)cc1NC(=O)COC(=O)C1=COCCO1	-4.5	.	-5.2	2.1	11.2	.	.	.
O=C(c1cc(-c2ccccc2Cl)nc2ccccc12)N1CCN(c2ccccc2O)CC1	26.3	.	12.0	23.8	-6.4	.	.	.
Cc1c(C(=O)OC2CCC(C)CC2)[nH]c2c1C(=O)CCC2 (configuration not stated)	-174.1	-5.7	-214.9	-218.0	-78.8	-3.0	-120.3	.
SMILES	Mdm2 MdmX PPI	VIM-2 inh	Jurkat NFkB inh	697 NFkB inh	aSyn UTR inh	IMP-1 inhibitor	Jurkat NFkB conf	697 NFkB conf
CCOc1ccccc1N1CC(C(=O)Nc2ccccc2CC)CC1=O (configuration not stated)	-4.9	-2.3	12.7	10.0	-3.0	-3.0	.	.
COc1ccccc1NC(=S)NC(=O)/C=C/c1cccs1	12.0	-1.6	10.9	9.7	-35.4	-3.2	.	.
Cc1cc(CSc2ccccc2)ccc1NC(=O)c1ccc(CN2CCOCC2)cc1	14.7	1.1	70.0*	48.9*	2.8	1.2	72.5*	46.7*
O=C(NCCCN1CCOCC1)C1CCN(S(=O)(=O)c2cccc(C(F)(F)F)c2)CC1	7.4	.	-6.9	5.3	.	.	.	.
Cc1ccc(C(=O)N/N=C\c2cc3c(cc2Br)OCO3)s1	-42.3	-2.6	17.1	-59.7	-10.9	-1.6	.	.
CCCn1c(=N)c(C#N)cc2c(=O)n3ccccc3nc21	24.1	0.6	5.6	11.5	-0.4	-2.3	.	.
COc1cccc(NC(=O)CN(C)CC(=O)Nc2ccc3c(c2)OCO3)c1	19.3	.	-14.4	-4.6	.	.	.	.
O=c1[nH]c2ccccc2c2cn(-c3ccccc3)nc12	22.5	5.7	-41.3	-53.6	-49.4	-3.8	.	.
CCn1c(C)cc(O)c(C(=O)Nc2cccc(Cl)c2)c1=O	34.1	-2.2	-32.3	-17.2	-95.6	-1.3	.	.
O=C(Nc1nc(-c2cc(F)ccc2F)cs1)c1ccccn1	41.7	-0.2	-18.8	-42.8	-115.1	-0.1	.	.
CN(CC(=O)Nc1cccc(S(=O)(=O)N2CCCC2)c1)CC(=O)Nc1ccc(Cl)c(C(F)(F)F)c1	29.0	.	28.7	-28.9	11.7	.	.	.
CN(C)c1nc(N(C)C)nc(N(C#N)CN2C(=O)c3ccccc3S2(=O)=O)n1	29.6	5.2	7.4	15.5	-9.8	0.7	.	.
NC(=O)c1ccccc1NC(=O)c1ccc2ccccc2c1	-146.3	-0.3	-174.8	-224.2	-138.8	-4.5	-104.8	.
CN(C)CCCC(C)(O)C(Cc1ccccc1)c1ccccc1 (configuration not stated)	-6.5	-1.7	-9.0	5.7	5.7	0.4	.	.
COc1cccc(NC(=O)CN(C)C(=O)c2ccc(Cl)c(S(=O)(=O)N3CCCCCC3)c2)c1	20.4	.	6.4	-5.4	.	.	.	.
CC(C)(C)c1cc(CCC(=O)Nc2ccncc2)cc(C(C)(C)C)c1O	1.5	-1.3	13.4	0.4	-9.0	-4.7	.	.
O=C(COc1c(Br)cc(Br)cc1Br)N/N=C/c1ccco1	37.5	0.6	10.9	0.4	.	-0.8	.	.
O=C(NCC(=O)N1CC=C(c2ccccc2)CC1)c1ccco1	-2.0	.	15.4	11.1	-47.3	.	.	.
c1ccc(-c2cnc(-c3ccccc3)nn2)cc1	-203.9	.	-177.5	-239.9	-32.9	.	-102.0	.
